Test results: ChEMBL document CHEMBL1667815, “Pharmacophore models based studies on the affinity and selectivity toward 5-HT1A with reference to α1-adrenergic receptors among arylpiperazine derivatives of phenytoin” (Bioorg Med Chem, 2011)

Key:
Rattus norvegicus = species: Rattus norvegicus; experiment: Selectivity ratio of Ki for alpha1-adrenergic receptor in rat cerebral cortex membranes to Ki for 5-HT1A receptor in rat hippocampal membranes; format: cell membranes; details: Membrane
[1] = target: T1, 5-hydroxytryptamine receptor 1A (Rattus norvegicus) (UniProt P19327); experiment: Displacement of [3H]-8-OH-DPAT from 5-HT1A receptor in rat hippocampal membranes by liquid scintillation counting; format: cell membranes; details: Hippocampus, Membrane
T1 sequence (whole entry): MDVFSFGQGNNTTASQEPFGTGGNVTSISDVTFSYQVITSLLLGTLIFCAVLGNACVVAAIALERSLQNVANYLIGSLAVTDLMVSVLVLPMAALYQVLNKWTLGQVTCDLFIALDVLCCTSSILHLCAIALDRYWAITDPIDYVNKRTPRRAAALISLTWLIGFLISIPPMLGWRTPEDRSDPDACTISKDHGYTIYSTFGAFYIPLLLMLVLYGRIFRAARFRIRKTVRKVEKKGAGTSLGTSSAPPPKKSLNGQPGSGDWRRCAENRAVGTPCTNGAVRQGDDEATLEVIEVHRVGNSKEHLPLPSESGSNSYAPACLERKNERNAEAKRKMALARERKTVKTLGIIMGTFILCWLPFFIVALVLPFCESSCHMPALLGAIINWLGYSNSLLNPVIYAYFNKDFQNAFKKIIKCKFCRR
Procedure, shortened: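 Native 5-HT1A sites in rat hippocampal membranes, labelled with [3H]-8-OH-DPAT (170.2 Ci/mmol). Each compound was tested at two concentrations (0.1 and 1), each in triplicate. Bound radioactivity was counted by liquid scintillation. Ks values were estimated from three independent binding experiments and reproduced within 20%.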

[2] = target: T2, Adrenergic receptor alpha-1 (Rattus norvegicus, UniProt P15823+P23944+P43140); experiment: Displacement of [3H]-prazosin from alpha1-adrenergic receptor in rat cerebral cortex membranes after 30 mins by scintillation counting; format: cell membranes, Membrane
T2 sequence (P15823 whole entry): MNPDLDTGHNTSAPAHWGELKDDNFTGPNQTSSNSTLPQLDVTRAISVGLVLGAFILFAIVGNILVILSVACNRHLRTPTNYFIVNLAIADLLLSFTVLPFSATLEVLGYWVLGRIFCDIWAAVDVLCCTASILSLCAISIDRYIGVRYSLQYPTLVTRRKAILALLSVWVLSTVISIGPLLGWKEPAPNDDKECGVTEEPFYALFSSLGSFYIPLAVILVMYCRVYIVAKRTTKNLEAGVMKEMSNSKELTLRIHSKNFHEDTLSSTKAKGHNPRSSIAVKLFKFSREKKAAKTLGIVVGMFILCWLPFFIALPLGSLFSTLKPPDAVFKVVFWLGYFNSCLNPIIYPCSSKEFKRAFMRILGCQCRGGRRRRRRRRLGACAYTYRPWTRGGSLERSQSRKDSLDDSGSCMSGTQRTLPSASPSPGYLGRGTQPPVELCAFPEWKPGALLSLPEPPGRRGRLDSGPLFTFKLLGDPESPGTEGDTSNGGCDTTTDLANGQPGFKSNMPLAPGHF
T2 sequence (P23944 whole entry): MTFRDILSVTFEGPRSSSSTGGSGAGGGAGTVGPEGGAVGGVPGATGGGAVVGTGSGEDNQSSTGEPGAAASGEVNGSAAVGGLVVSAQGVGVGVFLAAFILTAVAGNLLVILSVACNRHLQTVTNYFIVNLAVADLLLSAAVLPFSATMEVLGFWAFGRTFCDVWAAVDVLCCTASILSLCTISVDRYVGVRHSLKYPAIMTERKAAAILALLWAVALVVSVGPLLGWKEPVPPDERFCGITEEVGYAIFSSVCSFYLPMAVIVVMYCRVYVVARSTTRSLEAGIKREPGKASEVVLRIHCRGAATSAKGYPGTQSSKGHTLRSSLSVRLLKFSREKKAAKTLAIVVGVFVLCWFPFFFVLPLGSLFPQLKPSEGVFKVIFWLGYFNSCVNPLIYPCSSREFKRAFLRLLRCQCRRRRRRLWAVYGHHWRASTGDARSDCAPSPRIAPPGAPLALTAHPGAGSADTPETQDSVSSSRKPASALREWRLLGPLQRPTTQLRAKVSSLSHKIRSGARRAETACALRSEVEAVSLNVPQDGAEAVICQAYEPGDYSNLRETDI
T2 sequence (P43140 whole entry): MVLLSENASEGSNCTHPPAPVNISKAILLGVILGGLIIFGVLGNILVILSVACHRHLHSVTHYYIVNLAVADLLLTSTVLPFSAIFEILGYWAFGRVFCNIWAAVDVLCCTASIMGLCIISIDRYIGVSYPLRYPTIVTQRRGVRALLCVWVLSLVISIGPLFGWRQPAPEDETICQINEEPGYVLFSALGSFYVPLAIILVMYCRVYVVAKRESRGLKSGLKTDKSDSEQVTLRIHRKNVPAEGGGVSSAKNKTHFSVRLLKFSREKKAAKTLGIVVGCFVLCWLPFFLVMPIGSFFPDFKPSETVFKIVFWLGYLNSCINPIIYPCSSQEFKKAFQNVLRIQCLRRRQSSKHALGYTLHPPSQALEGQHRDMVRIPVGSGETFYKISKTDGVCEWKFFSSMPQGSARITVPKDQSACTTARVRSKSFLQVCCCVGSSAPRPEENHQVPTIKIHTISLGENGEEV

[3] = target: Adrenergic receptor alpha-1 (Rattus norvegicus) (UniProt P15823+P23944+P43140); details: Wistar, Thoracic aorta

| Structure (SMILES) | Ratio (Rattus norvegicus) | Ks [1] | Ki [2] | pKb [3] |
| --- | --- | --- | --- | --- |
| COc1ccccc1N1CCN(CC(O)CN2C(=O)N(CC(=O)O)C(=O)C2(c2ccccc2)c2ccccc2)CC1.Cl (racemic) | 8.35 | 575 nM | 4.8 µM |  |
| CCN1C(=O)N(CC(O)CN2CCN(c3ccccc3)CC2)C(c2ccccc2)(c2ccccc2)C1=O (racemic) |  | 610 nM |  |  |
| CCOC(=O)C(C)N1C(=O)N(CC(O)CN2CCN(c3ccccc3OC)CC2)C(c2ccccc2)(c2ccccc2)C1=O (racemic) | 4.52 | 30 nM |  |  |
| CCOC(=O)CN1C(=O)N(CC(O)CN2CCN(c3ccccc3OC)CC2)C(c2ccccc2)(c2ccccc2)C1=O (racemic) |  | 88 nM |  |  |
| CCOc1ccccc1N1CCN(CC(CN2C(=O)N(C)C(=O)C2(c2ccccc2)c2ccccc2)OC(C)=O)CC1 (racemic) |  | 38 nM |  |  |
| CCOc1ccccc1N1CCN(CC(O)CN2C(=O)N(C(C)C(=O)OC)C(=O)C2(c2ccccc2)c2ccccc2)CC1 (racemic) |  | 28 nM |  |  |
| CCOc1ccccc1N1CCN(CC(O)CN2C(=O)N(C)C(=O)C2(c2ccccc2)c2ccccc2)CC1 (racemic) | 17.4 | 7 nM |  |  |
| CCOc1ccccc1N1CCN(CC(O)CN2C(=O)N(CC(=O)OC)C(=O)C2(c2ccccc2)c2ccccc2)CC1 (racemic) |  | 37 nM |  |  |
| CCOc1ccccc1N1CCN(CC(O)CN2C(=O)NC(=O)C2(c2ccccc2)c2ccccc2)CC1 (racemic) |  | 83 nM |  | 7.44 |
| COC(=O)C(C)N1C(=O)N(CC(O)CN2CCN(c3ccccc3OC)CC2)C(c2ccccc2)(c2ccccc2)C1=O (racemic) | 1 | 104 nM |  |  |
| COC(=O)CN1C(=O)N(CC(O)CN2CCN(c3ccccc3OC)CC2)C(c2ccccc2)(c2ccccc2)C1=O (racemic) | 2.29 | 86 nM |  |  |
| COc1ccccc1N1CCN(CC(O)CN2C(=O)N(C)C(=O)C2(c2ccccc2)c2ccccc2)CC1 (racemic) |  | 22 nM |  |  |
| COc1ccccc1N1CCN(CC(O)CN2C(=O)NC(=O)C2(c2ccccc2)c2ccccc2)CC1 (racemic) |  | 95 nM |  |  |
| O=C1NC(=O)C(c2ccccc2)(c2ccccc2)N1CC(O)CN1CCN(c2ccccc2)CC1 (racemic) |  | 573 nM |  |  |
